From ChEMBL document CHEMBL1131831, “A rapid method to identify exo-protease inhibitors” (Bioorg Med Chem Lett, 1999)

What was measured:
[1] = substrate: CN(C(=O)[C@@H](CCCCC(=N)N)NC(=O)[C@H](Cc1ccccc1)NC(=O)[C@H]1CCCN1C(=O)OCc1ccccc1)c1ccc(C#C/C=C/c2ccc([N+](=O)[O-])c(O)c2)cc1; assay: Proteolysis constant (Km), when mixed with kallikrein enzyme for the conversion of water-soluble compound to fluorescent oil-soluble compound
Summary of the method: (§1)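 Porcine pancreatic trypsin (type IX), porcine pancreatic kallikrein, bovine spleen cathepsin B and porcine pancreatic elastase, each enzyme added to 12 µM substrate solution over mineral oil, shaken at 37 °C. Buffers: trypsin 10 mM Tris-HCl pH 7.8; kallikrein 50 mM Tris pH 9.0; cathepsin B 100 mM potassium phosphate pH 6.0; elastase 10 mM Tris-HCl pH 7.5. Released fluorophore in the oil is diluted with n-heptane and quantified at 424 nm against oil absorbance at 272 nm.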

[2] = substrate: COCCOCCOCCOCCOC(=O)N[C@@H](C)C(=O)N[C@H](C)C(=O)N(C)c1ccc(C#C/C=C/c2ccc([N+](=O)[O-])c(O)c2)cc1; assay: Proteolysis constant (Km), when mixed with elastase enzyme for the conversion of water-soluble compound to fluorescent oil-soluble compound; summary of the method: as §1
[3] = substrate: CC[C@@H](C)[C@@H](NC(=O)OCc1ccccc1)C(=O)N1CCC[C@H]1C(=O)N[C@H](CCCCC(=N)N)C(=O)N(C)c1ccc(C#C/C=C/c2ccc([N+](=O)[O-])c(O)c2)cc1; assay: Proteolysis constant (Km), when mixed with trypsin enzyme for the conversion of water-soluble compound to fluorescent oil-soluble compound; conditions: Sus scrofa; summary of the method: as §1
[4] = substrate: CC(C)C[C@H](NC(=O)[C@H](N)Cc1ccc(O)cc1)C(=O)N[C@@H](C(=O)N(C)c1ccc(C#C/C=C/c2ccc([N+](=O)[O-])c(O)c2)cc1)C(C)C; assay: Proteolysis constant (Km), when mixed with human leukocyte elastase (HLE) enzyme for the conversion of water-soluble compound to fluorescent oil-soluble compound
Summary of the method: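 Human leukocyte elastase (1 unit = 1.2 µg; releases 1 µmol/min p-nitrophenol from N-t-BOC-L-alanine-p-nitrophenyl ester, pH 6.5, 37 °C) in 50 mM NaOAc, 100 mM NaCl, 8 mM NaN3 pH 6.0. Enzyme mixed with 12 µM substrate in buffer under a trace mineral-oil layer, shaken at 37 °C. Released fluorophore extracted into oil, diluted with n-heptane, quantified by absorbance at 424 nm against oil at 272 nm.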

B1: Kallikrein 1 (Sus scrofa), O97506 (protein)
chain: MEVIVLFRIISFRQAVYFMCLFAAVSCGCLPQLHKNTFFRGGDVSAMYTPSARHCQMMCTFHPRCLLFSFLPADSTSVTDKRFGCFLKDSVTGMLPRVLRENAISGHSLKQCGHQIRACHRDIYKGIDMRGVNFNVSKVKTVEECQERCTNSIHCLFFTYATQAFNNAEYRNNCLLKHSPGGTPTSIKVLANVESGFSLKPCADSEIGCHMDIFQHLAFSDVDVARVIAPDAFVCRTICTYHPNCLFFTFYTNAWKIESQRNVCFLKTSHSGTPSFPTPQENAISGYSLLTCKQTLPEPCHSKIYSEVDFEGEELNVTFVQGANLCQETCTKTIRCQFFTYSLHPEDCRGEKCKCSLRLSSDGSPTKITHGMRASSGYSLRLCRSGDHSACATKANTRIVGGTDSFLGEWPWQVSLQAKLRAQNHLCGGSIIGHQWVLTAAHCFDGLSLPDIWRIYGGILNISEITKETPFSQVKEIIIHQNYKILESGHDIALLKLETPLNYTDFQKPICLPSRDDTNVVYTNCWVTGWGFTEEKGEIQNILQKVNIPLVSNEECQKSYRDHKISKQMICAGYKEGGKDACKGESGGPLVCKYNGIWHLVGTTSWGEGCARREQPGVYTKVIEYMDWILEKTQDDDGQSWMK
- Km [1]: 92.2 µM

B2: Chymotrypsin-like elastase family member 2A (Sus scrofa), P08419 (protein)
chain: MIRALLLSTLVAGALSCGLPANLPQLPRVVGGEDARPNSWPWQVSLQYDSSGQWRHTCGGTLVDQSWVLTAAHCISSSRTYRVVLGRHSLSTNEPGSLAVKVSKLVVHQDWNSNQLSNGNDIALLKLASPVSLTDKIQLGCLPAAGTILPNNYVCYVTGWGRLQTNGASPDILQQGQLLVVDYATCSKPGWWGSTVKTNMICAGGDGIISSCNGDSGGPLNCQGANGQWQVHGIVSFGSSLGCNYYHKPSVFTRVSNYIDWINSVIANN
- Km [2]: 325 µM

B3: Trypsin (Sus scrofa), P00761 (protein)
chain: FPTDDDDKIVGGYTCAANSIPYQVSLNSGSHFCGGSLINSQWVVSAAHCYKSRIQVRLGEHNIDVLEGNEQFINAAKIITHPNFNGNTLDNDIMLIKLSSPATLNSRVATVSLPRSCAAAGTECLISGWGNTKSSGSSYPSLLQCLKAPVLSDSSCKSSYPGQITGNMICVGFLEGGKDSCQGDSGGPVVCNGQLQGIVSWGYGCAQKNKPGVYTKVCNYVNWIQQTIAAN
- Km [3]: 97 µM

B4: Neutrophil elastase (Homo sapiens), P08246 (protein)
chain: MTLGRRLACLFLACVLPALLLGGTALASEIVGGRRARPHAWPFMVSLQLRGGHFCGATLIAPNFVMSAAHCVANVNVRAVRVVLGAHNLSRREPTRQVFAVQRIFENGYDPVNLLNDIVILQLNGSATINANVQVAQLPAQGRRLGNGVQCLAMGWGLLGRNRGIASVLQELNVTVVTSLCRRSNVCTLVRGRQAGVCFGDSGSPLVCNGLIHGIASFVRGGCASGLYPDAFAPVAQFVNWIDSIIQRSEDNPCPHPRDPDPASRTH
- Km [4]: 16.1 µM
